Measured values of several laboratories.
Cell line: HT-29

CC[C@H](C)C(=O)O[C@H]1CCC=C2C=C[C@H](C)[C@H](CC[C@@H]3C[C@@H](O)CC(=O)O3)[C@H]21
IC50 (cell growth or viability; SRB; 72 h): 0.07 µg/mL

C#C[C@@]1(O)[C@@H](CO)O[C@@H](n2ccc(N)nc2=O)[C@@H]1O
IC50 (cell growth or viability; SRB; 72 h): 0.0094 µM

O=C1Nc2ccc(Cl)cc2/C1=N/NC(=O)c1cc2ccccc2[nH]1
IC50 (cell growth or viability): > 30 µM

Cc1ccc(-n2nc(C(C)(C)C)cc2NC(=O)Nc2ccc(OCCN3CCOCC3)c3ccccc23)cc1
IC50 (IL-8 release; 24 h): > 1.9 µM

CC(C)C[C@H](NC(=O)[C@H](Cc1ccccc1)NC(=O)c1cnccn1)B(O)O
IC50 (cell growth or viability; ATP luminescence): 0.0098 µM

O=C(O)C[C@H](O)C[C@H](O)/C=C/c1c(C2CC2)nc2ccccc2c1-c1ccc(F)cc1
IC50 (cell growth or viability; SRB; 72 h): 0.09 µg/mL

C1CCCC1.C1CCCC1.[Cl][W][Cl]
IC50 (cell growth or viability; MTT): 10000 µM

CCCCCCCCCCCC(=O)Oc1c(C)c(O)c(C(=O)/C=C/c2ccccc2)c(OC)c1C
IC50 (cell growth or viability; SRB; 72 h): > 50 µM

COc1ccc(C(=O)O[C@@H]2CN3Cc4c(cc5c(c4OC)OCO5)[C@@]24C=C[C@H](OC)C[C@@H]34)cc1
IC50 (cell growth or viability; WST-1): > 10 µM

O=C1Nc2ccccc2/C1=N/NC(=O)c1cc2ccccc2[nH]1
IC50 (cell growth or viability): 19.7 µM

COc1ccc(-c2cc3nccn3c(Nc3ncccc3C(N)=O)n2)cc1OC
IC50 (IL-8 release; 24 h): > 2.56 µM

CC(=O)O[C@H]1C(=O)[C@@]2(C)[C@H]([C@H](OC(=O)c3ccccc3)[C@]3(O)C[C@H](OC(=O)[C@H](O)[C@@H](NC(=O)c4ccccc4)c4ccccc4)C(C)=C1C3(C)C)[C@]1(OC(C)=O)CO[C@@H]1C[C@@H]2O
IC50 (cell growth or viability; fluorescence; 72 h): 0.0035 µM

COc1c2c(cc3c1OCO3)[C@]13C=C[C@H](OC)C[C@H]1N(C2)C[C@H]3OC(=O)c1cccc(C)c1
IC50 (cell growth or viability; WST-1): > 10 µM

CN1C(=O)/C(=N\NC(=O)c2cc3ccccc3[nH]2)c2cc(Cl)ccc21
IC50 (cell growth or viability): 5.67 µM

O=C(O)/C=C/c1ccc(O)c(O)c1
IC50 (cell growth or viability; MTT): 4.3 µM

C#C[C@@]1(O)[C@@H](COP(=O)(O)OC[C@H]2O[C@@H](n3cc(F)c(=O)[nH]c3=O)C[C@@H]2O)O[C@@H](n2ccc(N)nc2=O)[C@@H]1O
IC50 (cell growth or viability; SRB; 72 h): 0.0054 µM

CCN(CC)CCNC(=O)c1c(C)[nH]c(/C=C2\C(=O)Nc3ccc(F)cc32)c1C
IC50 (cell growth or viability): 10.1 µM

CC[C@]1(O)C[C@H]2CN(CCc3c([nH]c4ccccc34)[C@@](C(=O)OC)(c3cc4c(cc3OC)N(C=O)[C@H]3[C@@](O)(C(=O)OC)[C@H](OC(C)=O)[C@]5(CC)C=CCN6CC[C@]43[C@@H]65)C2)C1
IC50 (cell growth or viability; fluorescence; 72 h): 0.0004 µM

C#Cc1cccc(Nc2ncnc3cc(OCCOC)c(OCCOC)cc23)c1
IC50 (cell growth or viability; MTT): 0.07 µM

O=C1Nc2ccc(F)cc2/C1=N/NC(=O)c1cc2ccccc2[nH]1
IC50 (cell growth or viability): > 30 µM

NCCCC[C@@H](N)C(=O)Nc1ccc(-n2nc(C(F)(F)F)cc2-c2ccc3c(ccc4ccccc43)c2)cc1
IC50 (cell growth or viability; MTT; 24 h): 3.2 µg/mL

CC(=O)c1cccc(N=Nc2c(C(=O)O)cc(O)c(O)c2O)c1
IC50 (cell growth or viability; MTT): 10.2 µM

O=c1cc(CO)occ1[O-].[Cl-].[W+4].c1cc[cH-]c1.c1cc[cH-]c1
IC50 (cell growth or viability; MTT): 200 µM

O=C(O)/C=C/c1ccc(O)cc1
IC50 (cell growth or viability; MTT): > 50 µM

CN1C(=O)/C(=N\NC(=O)c2cc3ccccc3[nH]2)c2cc(F)ccc21
IC50 (cell growth or viability): 8.92 µM

NCC(=O)Nc1ccc(-n2nc(C(F)(F)F)cc2-c2ccc3c(ccc4ccccc43)c2)cc1
IC50 (cell growth or viability; MTT; 24 h): 3.6 µg/mL

COc1c(C)c(OS(=O)(=O)c2ccc3ccccc3c2)c(C)c(OS(=O)(=O)c2ccc3ccccc3c2)c1C(=O)/C=C/c1ccccc1
IC50 (cell growth or viability; SRB; 72 h): > 50 µM
